Assays:
P388 [1] = experiment: In vivo antileukemic activity against P388 lymphocytic leukemia at a dose of 7.5 mg/kg administered intraperitoneally expressed as log of the number of tumor cells (cell kill); assay type: ADME, organism-based; set-up: dose 7.5 mg/kg, route intraperitoneal; conditions: mouse, ip
Method in brief: (§1)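 P388 tumor inoculated ip. Drug solution in distilled water injected ip as five daily doses, starting 24 h after inoculation; some compounds were given as suspensions made fresh daily and used immediately.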

P388 [2] = experiment: In vivo antileukemic activity against P388 lymphocytic leukemia at a dose of 30 mg/kg administered intraperitoneally expressed as weight change of treated to control animals; assay type: functional, Mus musculus; conditions: route intraperitoneal
Method in brief: (§2)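 P388 leukemia inoculated ip. Test drug in distilled water given ip once daily for 5 days, beginning 24 h post-inoculation; some compounds were dosed as suspensions prepared fresh daily and used immediately. Read-out is body weight change of treated animals relative to untreated controls.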

P388 [3] = experiment: In vivo antileukemic activity against P388 lymphocytic leukemia at a dose of 15 mg/kg administered intraperitoneally expressed as weight change of treated to control animals; assay type: functional, Mus musculus; conditions: route intraperitoneal; method in brief: as §2
P388 [4] = experiment: In vivo antileukemic activity against P388 lymphocytic leukemia at a dose of 15 mg/kg administered intraperitoneally expressed as ratio of survival of treated compared to untreated control animals; assay type: functional, Mus musculus; conditions: route intraperitoneal
Method in brief: (§3)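 Drug given ip as a solution in distilled water. Five daily doses, starting 24 h after ip tumor inoculation. % T/C is the survival of treated animals divided by that of untreated controls, expressed as a percent. Log cell kill (KE) is the log of tumor cell number at the end of treatment relative to the start. Weight change of treated animals is recorded relative to controls.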

P388 [5] = experiment: In vivo antileukemic activity against P388 lymphocytic leukemia at a dose of 30 mg/kg administered intraperitoneally expressed as log of the number of tumor cells (cell kill); assay type: ADME, organism-based; set-up: dose 30 mg/kg, route intraperitoneal; conditions: mouse, ip; method in brief: as §1
P388 [6] = experiment: In vivo antileukemic activity against P388 lymphocytic leukemia at a dose of 30 mg/kg administered intraperitoneally expressed as ratio of survival of treated compared to untreated control animals; assay type: functional, Mus musculus; conditions: route intraperitoneal; method in brief: as §3
P388 [7] = experiment: In vivo antileukemic activity against P388 lymphocytic leukemia at a dose of 3.75 mg/kg administered intraperitoneally expressed as ratio of survival of treated compared to untreated control animals; assay type: functional, Mus musculus; conditions: route intraperitoneal; method in brief: as §3
P388 [8] = experiment: In vivo antileukemic activity against P388 lymphocytic leukemia at a dose of 15 mg/kg administered intraperitoneally expressed as log of the number of tumor cells (cell kill); assay type: ADME, organism-based; set-up: dose 15 mg/kg, route intraperitoneal; conditions: mouse, ip; method in brief: as §1
P388 [9] = experiment: In vivo antileukemic activity against P388 lymphocytic leukemia at a dose of 7.5 mg/kg administered intraperitoneally expressed as ratio of survival of treated compared to untreated control animals; assay type: functional, Mus musculus; conditions: route intraperitoneal; method in brief: as §3
P388 [10] = experiment: In vivo antileukemic activity against P388 lymphocytic leukemia at a dose of 7.5 mg/kg administered intraperitoneally expressed as weight change of treated to control animals; assay type: functional, Mus musculus; conditions: route intraperitoneal; method in brief: as §2
P388 [11] = experiment: In vivo antileukemic activity against P388 lymphocytic leukemia at a dose of 3.75 mg/kg administered intraperitoneally expressed as weight change of treated to control animals; assay type: functional, Mus musculus; conditions: route intraperitoneal; method in brief: as §2
P388 [12] = experiment: In vivo antileukemic activity against P388 lymphocytic leukemia at a dose of 3.75 mg/kg administered intraperitoneally expressed as log of the number of tumor cells (cell kill); assay type: ADME, organism-based; set-up: dose 3.75 mg/kg, route intraperitoneal; conditions: mouse, ip; method in brief: as §1
P388 [13] = experiment: In vivo antileukemic activity against P388 lymphocytic leukemia at a dose of 240 mg/kg administered intraperitoneally expressed as weight change of treated to control animals; assay type: functional, Mus musculus; conditions: route intraperitoneal; method in brief: as §2
P388 [14] = experiment: In vivo antileukemic activity against P388 lymphocytic leukemia at a dose of 240 mg/kg administered intraperitoneally expressed as log of the number of tumor cells (cell kill); assay type: ADME, organism-based; set-up: dose 240 mg/kg, route intraperitoneal; conditions: mouse, ip; method in brief: as §1
P388 [15] = experiment: In vivo antileukemic activity against P388 lymphocytic leukemia at a dose of 240 mg/kg administered intraperitoneally expressed as ratio of survival of treated compared to untreated control animals; assay type: functional, Mus musculus; conditions: route intraperitoneal; method in brief: as §3
P388 [16] = experiment: In vivo antileukemic activity against P388 lymphocytic leukemia at a dose of 25 mg/kg administered intraperitoneally expressed as weight change of treated to control animals; assay type: functional, Mus musculus; conditions: route intraperitoneal; method in brief: as §2
P388 [17] = experiment: In vivo antileukemic activity against P388 lymphocytic leukemia at a dose of 12.5 mg/kg administered intraperitoneally expressed as weight change of treated to control animals; assay type: functional, Mus musculus; conditions: route intraperitoneal; method in brief: as §2
P388 [18] = experiment: In vivo antileukemic activity against P388 lymphocytic leukemia at a dose of 25 mg/kg administered intraperitoneally expressed as log of the number of tumor cells (cell kill); assay type: ADME, organism-based; set-up: dose 25 mg/kg, route intraperitoneal; conditions: mouse, ip; method in brief: as §1
P388 [19] = experiment: In vivo antileukemic activity against P388 lymphocytic leukemia at a dose of 25 mg/kg administered intraperitoneally expressed as ratio of survival of treated compared to untreated control animals; assay type: functional, Mus musculus; conditions: route intraperitoneal; method in brief: as §3
P388 [20] = experiment: In vivo antileukemic activity against P388 lymphocytic leukemia at a dose of 100 mg/kg administered intraperitoneally expressed as ratio of survival of treated compared to untreated control animals; assay type: functional, Mus musculus; conditions: route intraperitoneal; method in brief: as §3
P388 [21] = experiment: In vivo antileukemic activity against P388 lymphocytic leukemia at a dose of 50 mg/kg administered intraperitoneally expressed as log of the number of tumor cells (cell kill); assay type: ADME, organism-based; set-up: dose 50 mg/kg, route intraperitoneal; conditions: mouse, ip; method in brief: as §1
P388 [22] = experiment: In vivo antileukemic activity against P388 lymphocytic leukemia at a dose of 50 mg/kg administered intraperitoneally expressed as weight change of treated to control animals; assay type: functional, Mus musculus; conditions: route intraperitoneal; method in brief: as §2
P388 [23] = experiment: In vivo antileukemic activity against P388 lymphocytic leukemia at a dose of 50 mg/kg administered intraperitoneally expressed as ratio of survival of treated compared to untreated control animals; assay type: functional, Mus musculus; conditions: route intraperitoneal; method in brief: as §3
P388 [24] = experiment: In vivo antileukemic activity against P388 lymphocytic leukemia at a dose of 12.5 mg/kg administered intraperitoneally expressed as ratio of survival of treated compared to untreated control animals; assay type: functional, Mus musculus; conditions: route intraperitoneal; method in brief: as §3
P388 [25] = experiment: In vivo antileukemic activity against P388 lymphocytic leukemia at a dose of 12.5 mg/kg administered intraperitoneally expressed as log of the number of tumor cells (cell kill); assay type: ADME, organism-based; set-up: dose 12.5 mg/kg, route intraperitoneal; conditions: mouse, ip; method in brief: as §1
P388 [26] = experiment: In vivo antileukemic activity against P388 lymphocytic leukemia at a dose of 100 mg/kg administered intraperitoneally expressed as weight change of treated to control animals; assay type: functional, Mus musculus; conditions: route intraperitoneal; method in brief: as §2
P388 [27] = experiment: In vivo antileukemic activity against P388 lymphocytic leukemia at a dose of 100 mg/kg administered intraperitoneally expressed as log of the number of tumor cells (cell kill); assay type: ADME, organism-based; set-up: dose 100 mg/kg, route intraperitoneal; conditions: mouse, ip; method in brief: as §1
P388 [28] = experiment: In vivo antileukemic activity against P388 lymphocytic leukemia at a dose of 400 mg/kg administered intraperitoneally expressed as log of the number of tumor cells (cell kill); assay type: ADME, organism-based; set-up: dose 400 mg/kg, route intraperitoneal; conditions: mouse, ip; method in brief: as §1
P388 [29] = experiment: In vivo antileukemic activity against P388 lymphocytic leukemia at a dose of 400 mg/kg administered intraperitoneally expressed as weight change of treated to control animals; assay type: functional, Mus musculus; conditions: route intraperitoneal; method in brief: as §2
P388 [30] = experiment: In vivo antileukemic activity against P388 lymphocytic leukemia at a dose of 200 mg/kg administered intraperitoneally expressed as weight change of treated to control animals; assay type: functional, Mus musculus; conditions: route intraperitoneal; method in brief: as §2
P388 [31] = experiment: In vivo antileukemic activity against P388 lymphocytic leukemia at a dose of 200 mg/kg administered intraperitoneally expressed as ratio of survival of treated compared to untreated control animals; assay type: functional, Mus musculus; conditions: route intraperitoneal; method in brief: as §3
P388 [32] = experiment: In vivo antileukemic activity against P388 lymphocytic leukemia at a dose of 200 mg/kg administered intraperitoneally expressed as log of the number of tumor cells (cell kill); assay type: ADME, organism-based; set-up: dose 200 mg/kg, route intraperitoneal; conditions: mouse, ip; method in brief: as §1
P388 [33] = experiment: In vivo antileukemic activity against P388 lymphocytic leukemia at a dose of 400 mg/kg administered intraperitoneally expressed as ratio of survival of treated compared to untreated control animals; assay type: functional, Mus musculus; conditions: route intraperitoneal; method in brief: as §3

`CC(C)NC(=O)OCc1cn(C)c(-c2ccccc2)c1COC(=O)NC(C)C` gave a KE (P388 [1]) of 0.32, a Weight change (P388 [2]) of -3.4 g and a Weight change (P388 [3]) of -3.2 g. The T/C (P388 [4]) was 181%, the KE (P388 [5]) was 1.99 and the T/C (P388 [6]) was 171%. For the same compound, the T/C (P388 [7]) was 129%, the KE (P388 [8]) was 2.63 and the T/C (P388 [9]) was 145%. It also gave a Weight change (P388 [10]) of -1.9 g, a Weight change (P388 [11]) of -0.5 g and a KE (P388 [12]) of -0.7.
`C[N+]1([O-])CC=CC1` showed a Weight change (P388 [13]) of -0.2 g, a KE (P388 [14]) of -0.12 and a T/C (P388 [15]) of 108%.
For `CC(C)NC(=O)OCC1=C(COC(=O)NC(C)C)C(c2ccccc2)[N+](C)([O-])C1` (centres undefined), the Weight change (P388 [16]) was -0.1 g, the Weight change (P388 [17]) was 1.6 g and the KE (P388 [18]) was -1.5. For the same compound, the T/C (P388 [19]) was 109%, the T/C (P388 [20]) was 134% and the KE (P388 [21]) was -1.16. For the same compound, the Weight change (P388 [22]) was -0.6 g, the T/C (P388 [23]) was 116% and the T/C (P388 [24]) was 115%. It also gave a KE (P388 [25]) of -1.21, a Weight change (P388 [26]) of -1.5 g and a KE (P388 [27]) of -0.11.
`CNC(=O)OCC1=CC[N+](C)([O-])C1COC(=O)NC` (centres undefined) was tested, and the Weight change (P388 [16]) was -1.2 g, the KE (P388 [28]) was 0.34 and the Weight change (P388 [29]) was -5.7 g. It also gave a Weight change (P388 [17]) of -3.8 g, a KE (P388 [18]) of -1.23 and a T/C (P388 [19]) of 122%. The T/C (P388 [20]) was 159%, the KE (P388 [21]) was 0.62 and the Weight change (P388 [30]) was -2.4 g. It also gave a Weight change (P388 [22]) of -1.5 g, a T/C (P388 [31]) of 150% and a T/C (P388 [23]) of 145%. For the same compound, the T/C (P388 [24]) was 142%, the KE (P388 [25]) was 0.39 and the KE (P388 [32]) was 1. It also gave a Weight change (P388 [26]) of -2.1 g, a KE (P388 [27]) of 1.7 and a T/C (P388 [33]) of 143%.
With `CC(C)NC(=O)OCC1=C(COC(=O)NC(C)C)C(C)(C)[N+](C)([O-])C1c1ccccc1` (centres undefined) the Weight change (P388 [16]) was 0.1 g, the Weight change (P388 [17]) was 2.1 g and the KE (P388 [18]) was -1.64. For the same compound, the T/C (P388 [19]) was 100%, the T/C (P388 [20]) was 107% and the KE (P388 [21]) was -1.53. For the same compound, the Weight change (P388 [22]) was 0.9 g, the T/C (P388 [23]) was 107% and the T/C (P388 [24]) was 108%. It also gave a KE (P388 [25]) of -1.54, a Weight change (P388 [26]) of 0.7 g and a KE (P388 [27]) of -1.53.
Work on `CC(C)NC(=O)OCC1=C(COC(=O)NC(C)C)C(c2ccccc2)N(C)C1` (centres undefined) yielded a Weight change (P388 [16]) of -0.9 g, a Weight change (P388 [17]) of 0 g and a KE (P388 [18]) of 0. It also gave a T/C (P388 [19]) of 136%, a T/C (P388 [20]) of 225% and a KE (P388 [21]) of 0.53. It also gave a Weight change (P388 [22]) of -2 g, a T/C (P388 [23]) of 145% and a T/C (P388 [24]) of 121%. It also gave a KE (P388 [25]) of 0.84, a Weight change (P388 [26]) of -2.2 g and a KE (P388 [27]) of 5.18.
